For assay [1], the system named is Rattus norvegicus. Kind of assay: Antihypertensive activity in Wistar rat assessed as decrease of systolic blood pressure at 31 mg/kg, po up to 8 hrs. The assay is classed as functional, Artery. A digest of the protocol: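 Renal hypertension in female Wistar rats: figure-of-eight ligature on one kidney, other kidney removed. Rats with systolic pressure above 160 mmHg used, groups of ten. Tail-cuff occlusion with pulse detector measured systolic pressure before and 2, 4, 6, 8 h after a 31 mg/kg oral dose. Value is the mean decrease over 8 h ± standard error.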

For assay [2], the species on record is Oryctolagus cuniculus. Kind of assay: Blockade of alpha-adrenergic receptor in rabbit aortic strips assessed as reduction of epinephrine-induced response. Put shortly:
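Rabbit aortic strip sensitized by repeated exposure to 0.01 mcg/mL epinephrine. Responses to this concentration were compared before and after 200 s incubation with rising compound concentrations. Percent blockade was calculated at each concentration. ED50, the concentration blocking the response by 50%, was extrapolated from the concentration-response curve.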

For assay [3], the system named is Canis familiaris. Kind of assay: Vasodilatory activity in dog assessed as increase of femoral blood flow by 100 mL/min administered as intraarterially. Type of assay: functional, Canis lupus familiaris. A digest of the protocol:
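Pentobarbital-anesthetized dogs with an electromagnetic flowmeter sensor around a femoral artery. Compound was injected intraarterially through a branch vessel at increasing doses, and the peak flow increase after each dose was recorded. ED100, the dose raising flow 100 mL/min above control, was extrapolated from the dose-response curve.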

Each structure is given as a SMILES string. In brackets after ≈: the same amount, converted by molar mass.

For the compound `CN(C)CCCN1C(=O)C(CCCCCCCN2CCN(c3ccccc3)CC2)C(=O)c2ccccc21.CO.O=C(O)C(=O)O` (configuration not stated), in assay [1], the Activity is 12 mmHg. Besides, in assay [2], the ED50 was 0.64 µg/mL. The ED100 in assay [3] is 205 µg.
With `COc1ccc(Cc2nccc3cc(OC)c(OC)cc23)cc1OC` [PAPAVERINE], in assay [3], the ED100 was determined as 1825 µg.
With `Cc1ccc(N(CC2=NCCN2)c2cccc(O)c2)cc1` [PHENTOLAMINE], in assay [1], the Activity came out at 45 mmHg. Further, in assay [2], the ED50 came out at 0.03 µg/mL (≈ 0.107 µM). Besides, the ED100 in assay [3] came to 117 µg.

For the origin of these results see ChEMBL document CHEMBL3243939, “Derivatives of 1,3-disubstituted 2,4(1H,3H)-quinazolinediones as possible peripheral vasodilators or antihypertensive agents” (1979).
